Laboratory results as given in ChEMBL document CHEMBL1158046, “Photoactivated insecticidal thiophene derivatives from Xanthopappus subacaulis” (2006).
Values after ≈ are worked out from the molar mass of the structure shown.

How the values were obtained:
[1] = tested on: Aedes albopictus; assay: Insecticidal activity against Asian tiger mosquito fourth-instar larvae after 24 hrs in dark; format: functional
How it was run: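 Aedes albopictus fourth-instar larvae from a laboratory colony; samples dissolved and serially diluted in acetone, 0.4 mL added to 20 mL dechlorinated water with 30 larvae; held in the dark throughout the trial; mortality read at 24 h, three replications per concentration; LC50 (concentration causing 50% mortality) determined.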

[2] = tested on: Aedes albopictus; assay: Insecticidal activity against Asian tiger mosquito fourth-instar larvae irradiated with 2074 uW/cm'2 UV light for 1.5 hrs; format: functional; settings: light or radiation study
How it was run: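 Aedes albopictus fourth-instar larvae from a laboratory colony; acetone-diluted samples (0.4 mL) added to 20 mL dechlorinated water with 30 larvae; 3 h dark incubation, then 1.5 h UV irradiation (300-400 nm, max 365 nm), then 24 h in darkness; mortality from three replications per concentration; LC50 (concentration causing 50% mortality) determined.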

Structure (SMILES)	LC50 [1]	LC50 [2]
C/C=C/C#CC#Cc1ccc(C(=O)C(O)(CC(C)=O)c2ccc(C#CC#C/C=C/C)s2)s1 (racemic) [XANTHOPAPPIN C]	> 10 mg/L	0.95 mg/L (≈ 2.08 µM)
C/C=C/C#CC#Cc1ccc(C(O)CCl)s1 (racemic) [XANTHOPAPPIN B]	5.1 mg/L (≈ 20.3 µM)	0.53 mg/L (≈ 2.11 µM)
C/C=C/C#CC#Cc1ccc(C(COC(C)=O)OC(C)=O)s1 (racemic)	> 10 mg/L	0.66 mg/L (≈ 2.09 µM)
C/C=C/C#CC#Cc1cccs1 [XANTHOPAPPIN A]	> 10 mg/L	0.71 mg/L (≈ 4.12 µM)
C/C=C/C#CC#Cc1ccc(CO)s1	> 10 mg/L	0.3 mg/L (≈ 1.48 µM)
C/C=C/C#CC#Cc1ccc(C(O)CO)s1 (racemic)	> 10 mg/L	4.2 mg/L (≈ 18.1 µM)
